# Assay outcomes as filed in PubChem.
# FN deposit inh: fibronectin deposition inhibition; AH1F fibroblasts, Alexa488-fibronectin deposition fluorescence, overnight; inhibition, % at 12.6 µM; 0.086% of 350,000 active; AID 743247;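 active = mean inhibition across replicates of 30% or more, regardless of how many single replicates reach that level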
#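 Material: AH1F fibroblast monolayer depositing Alexa488-labelled fibronectin into matrix / Amount: 10000 AH1F cells per well / Signal: fluorescence 485/525 nm / Medium: DMEM, 2% serum / Compound: single dose, pinned / Incubation: 1 h cell adhesion before compound, then overnight fibronectin incubation / Reagent: Alexa488-FN, 24 nM final / Read-out: inhibition of fibronectin deposition signal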
# EWS-Fli block: inhibitors of EWS/Fli oncoprotein transcriptional activity | A673 NR0B1-luciferase reporter, viability-normalised | inhibition, % at 12.6 µM | 0.67% of 350,000 active | AID 651661;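 active = mean inhibition of at least 50% after viability correction, with every replicate also passing that limit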;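 note: firefly luciferase signal divided by Alamar Blue viability fluorescence both relative to DMSO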
# PGC1a acetyl inh: lowers PGC1a acetylation signal in U2OS cells; AlphaScreen anti-acetyl-lysine; with virally co-expressed GCN5 acetyltransferase; inhibition, % at 15.6 µM; 0.17% of 350,000 active; AID 651687;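 active = every replicate shows inhibition of at least 40%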
# PAX8 inh HTS: inhibitors of PAX8 transcriptional activity in RMG-I cells | 1.2% of 360,000 active | inhibition, % at 12.6 µM | RMG-I TPO-luciferase reporter, SteadyGlo, 24 h;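 active = mean replicate inhibition at least 60% with every replicate also reaching 60%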;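 note: luciferase light reporting Pax8 driven TPO promoter activity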
# FGF22 binding: binders of recombinant human FGF22 by thermal shift; AID 651658; Q9HCT0; SYPRO orange fluorescence; percent of sucrose octasulfate shift, DMSO zero; activity (Tm shift, normalised), % at 9.99 µM; 1.5% of 340,000 active;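 active = mean Tm shift, scaled 0 neutral to 100 positive control, at about 1.3% or above, every replicate too, limit read from the data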
# Target sequence (Q9HCT0 whole entry, looked up): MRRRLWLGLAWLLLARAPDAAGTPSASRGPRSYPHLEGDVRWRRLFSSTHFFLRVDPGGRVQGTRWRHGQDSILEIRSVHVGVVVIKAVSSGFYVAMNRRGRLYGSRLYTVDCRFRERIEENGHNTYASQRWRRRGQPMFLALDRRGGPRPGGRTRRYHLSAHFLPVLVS
# HIV Env fusion: HIV envelope-mediated fusion inhibition; HeLa-JRFL Env/CEM21 cell fusion, luciferase; inhibition, % at 12.3 µM; 1.1% of 360,000 active; AID 651610;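 active = mean replicate inhibition score of at least 50 and every replicate individually at or above 50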
# Hits are given with their value; 0 = inactive; - = not tested or not shown; ! = a repeat was not active; [ ] = dose if it differs, or a comment. Only some compounds are listed: those with a hit (about 3.1% of all), similar ones and a draw of the others.
SMILES,FN deposit inh,EWS-Fli block,PGC1a acetyl inh,PAX8 inh HTS,FGF22 binding,HIV Env fusion
O=C1OCC/C1=C1/NCCNC1=O,0,0,0,0,44,0
Cc1cccc(Nc2nc(-c3ccc4c(c3)OCCO4)cs2)c1,-,-,0,-,-,-
C[C@@H]1CN([C@@H](C)CO)C(=O)Cc2cc(NC(=O)Nc3ccc(C(F)(F)F)cc3)ccc2O[C@H]1CN(C)Cc1ccc(Oc2ccccc2)cc1,-,0,0,94.4,0,0
C#CCOCCOCCOCCNc1nc(N2CCN(C(=O)[C@H](CO)n3cc([C@@H](N)C(C)C)nn3)CC2)nc(N2CCN(C(=O)[C@H](CCCCN)n3cc([C@@H](N)[C@H](C)CC)nn3)CC2)n1,0,0,-,0,43,-
COC(=O)[C@@H](Cc1ccccc1)N(Cc1ccccc1)S(=O)(=O)N(Cc1ccccc1)[C@H](Cc1ccccc1)C(=O)OC,0,0,-,0,0,0
C[C@@H]1CN([C@H](C)CO)S(=O)(=O)c2ccc(C#CCN(C)C)cc2O[C@H]1CN(C)Cc1cccnc1,0,0,0,-,0,0
C[C@@H]1CCCCO[C@H](CN(C)Cc2ccc3c(c2)OCO3)[C@H](C)CN([C@H](C)CO)C(=O)c2cc(NC(=O)Nc3cccc4ccccc34)ccc2O1,-,0,0,0,0,0
Cc1noc(C)c1S(=O)(=O)Nc1ccc2c(c1)C(=O)N([C@H](C)CO)C[C@H](C)[C@H](CN(C)CC1CCCCC1)O2,-,0,0,-,0,0
C=C1C(=O)O[C@H]2[C@@H]1CC/C(CO)=C\CC[C@@]1(C)O[C@@H]21,-,0,0,83.1,0,0
CCCN1[C@@H]2Cn3c(ccc(-c4ccccc4F)c3=O)[C@H]1[C@@H](C(=O)NCCOC)[C@@H]2CO,-,0,-,-,0,-
COc1ccc(COC[C@]23NC(=O)N[C@H](c4ccccc4O2)[C@H]3CO)cc1,-,0,0,0,0,0
C[C@H](CO)N1C[C@H](C)[C@@H](CN(C)Cc2ccccc2)Oc2ccc(NC(=O)Nc3ccc(C(F)(F)F)cc3)cc2CC1=O,-,0,-,96.3,0,0
COc1ccc(S(=O)(=O)N2CCCCCC2)cc1NC(=O)CN(C)Cc1ccc2c(c1)OCO2,0,0,0,0,0,58
C[C@H]1CN([C@@H](C)CO)C(=O)c2cccc(NC(=O)Nc3ccc4c(c3)OCO4)c2O[C@H]1CN(C)CC1CCCCC1,0,0,0,0,0,0
C[C@@H]1CCCCO[C@H](CN(C)C(=O)Nc2ccc3c(c2)OCO3)[C@H](C)CN([C@H](C)CO)C(=O)c2cc(NC(=O)Cc3ccccc3)ccc2O1,-,0,0,0,0,0
Cn1c(SCC(=O)c2ccccc2)nnc1-c1ccncc1,0,0,-,0,0,0
O=C(COc1cccc2cccnc12)NCC(F)(F)F,0,-,0,0,-,0
COc1cc(SC)ccc1C(=O)Nc1nc2ccccc2[nH]1,0,94,-,114,0,92
Cc1ccc(S(=O)(=O)N(C)C[C@H]2Oc3ccc(NC(=O)Nc4ccc(C(F)(F)F)cc4)cc3CC(=O)N([C@@H](C)CO)C[C@H]2C)cc1,0,0,0,98.9,0,94.5[16.7 µM]
COc1ccc(N=c2scc(-c3ccc(OC)cc3)n2CCO)cc1,0,-,0,0,-,71
COn1c(SCc2ccc(C)cc2C)nc2ccccc2c1=O,0,-,-,-,-,57.3
CC(=O)N(C)C[C@@H]1Oc2cc(-c3ccc(C)cc3)ccc2S(=O)(=O)N([C@@H](C)CO)C[C@H]1C,-,0,0,-,0,0
Cc1ccccc1N(Cc1cc(=O)[nH]c2ccccc12)C(=O)C(C)C,0,0,-,0,0,0
COc1ccccc1-c1cnc2c(c1)C(=O)N([C@H](C)CO)C[C@H](C)[C@@H](CN(C)Cc1ccc(C(=O)O)cc1)O2,0,0,0,-,0,0
CCN1[C@@H]2Cn3c(ccc(C4=CCCCC4)c3=O)[C@H]1[C@@H](C(=O)NCCOC)[C@@H]2CO,-,0,-,-,0,0
SMILES,FN deposit inh,EWS-Fli block,PGC1a acetyl inh,PAX8 inh HTS,FGF22 binding,HIV Env fusion
CO[C@@H](C(=O)N(C)C[C@@H]1OCc2ccccc2-c2ccccc2C(=O)N([C@@H](C)CO)C[C@H]1C)c1ccccc1,0,0,0,0,0,0
CN(C)CCCNC(=O)C[C@H]1CC[C@@H]2[C@@H](COc3ccc(NC(=O)C4CCC4)cc3C(=O)N2C)O1,0,0,0,0,0,-
CC1CCCC(NC(=O)COC(=O)c2ccccc2Sc2ccccc2C#N)C1C (centres undefined),0,0,0,133,0,-
COc1ccc2nc3ccccc3nc2c1NC(=O)c1ccccc1Cl,0,0,0,0,42.9,0
Cc1cc(NC(=O)c2ccc([N+](=O)[O-])o2)ccc1NC(=O)c1ccco1,0,0,-,99,0,0
Clc1cccc(-c2nc3nc4ccccc4nc3n2Cc2ccccc2)c1,0,0,-,84.9,0,-
COc1ccc(/C=N/NC(=O)C(=O)NCc2cccnc2)cc1,0,0,0,0,44,0
Cc1ccc(NC2=CC(=O)C(=O)c3ccccc32)cc1,0,-,0,0,-,0
CCOc1cc(/C=N/Nc2nc(N3CCCCC3)nc(N3CCCCC3)n2)ccc1OC(=O)c1ccco1,0,0,0,0,43,0
Cn1c(CCN2CCN(c3ccccn3)CC2)nc2cc(NS(=O)(=O)c3ccccc3)ccc21,0,-,0,72,0,0
COc1cc(-c2nc3n(n2)C(c2ccncc2)C2=C(CCCC2=O)N3)cc(OC)c1OC (centres undefined),0,0,-,0,44.0,0
O=S(=O)(NCC(Nc1ccccc1)c1ccccc1)c1ccc(Cl)cc1 (centres undefined),0,-,0,0,-,98.4
CC1(C)CC(=O)C=C(c2cccc3c2oc2ccccc23)C1,0,0,0,0,0,72.5
O=C(COC(=O)Cc1ccc(Cl)cc1)NCc1ccc(F)cc1,0,0,0,0,0,-
O[C@@H]1[C@@H](O)C=C2CCN3Cc4cc5c(cc4[C@H]1C23)OCO5 (some centres undefined),0,0,-,102.3,0,-
CCCCCCCCNc1ncnc2[nH]ncc12,0,0,0,0,0,0
O=C(Nc1ccc2c(c1)[C@H]1C[C@H](CC(=O)N3CCCCC3)O[C@H](CO)[C@H]1O2)NC1CCCCC1,0,-,-,-,-,-
Cc1ccccc1-c1nn(-c2ccc(F)cc2F)cc1CNCC(C)O (centres undefined),0,0,0,0,0,0
CC(C)c1ccc2c(c1)CC[C@H]1[C@](C)(CN)CCC[C@]21C,0,0,0,0,0,0
COc1ccc(C(=O)/C(C#N)=N/Nc2ccc([N+](=O)[O-])cc2)cc1,0,0,0,89.7,0,0
CC(C)NC(=O)N(C)C[C@H]1Oc2ncc(-c3cncnc3)cc2C(=O)N([C@H](C)CO)C[C@@H]1C,0,0,0,0,-,0
Nc1nc2ccccc2n1C(=O)c1ccccc1,0,61,-,0,43,0
